Measurements of several laboratories.
Target: Mitogen-activated protein kinase kinase kinase 11 (MAP3K11, Homo sapiens, UniProt Q16584)

| SMILES | read-out | mode | technique | concentration | measurement | result |
| --- | --- | --- | --- | --- | --- | --- |
| C1=C/COCc2cc(ccc2OCCN2CCCC2)Nc2nccc(n2)-c2cccc(c2)COC/1 | cell-free assay |  |  | 0.1 µM | remaining signal | 100% |
| CC(C)S(=O)(=O)c1ccc2nccc(Nc3ccc4sc(C5CCCC5)nc4c3)c2c1 | enzyme activity | inhibitor |  | 1 µM | activity vs control | 98% |
| C=CC(=O)N1CCC([C@@H]2CCNc3c(C(N)=O)c(-c4ccc(Oc5ccccc5)cc4)nn32)CC1 | enzyme activity | inhibitor |  | 1 µM | inhibition | 0% |
| CN1CCN(C(=O)c2ccc(NC(=O)Nc3ccc(N(C)c4ccnc(Nc5ccc(CS(C)(=O)=O)cc5)n4)cc3)cc2)CC1 | binding |  |  | 1 µM | remaining binding | 91% |
| C=CC(=O)N1CCC[C@@H](n2nc(-c3ccc(Oc4ccccc4)cc3)c3c(N)ncnc32)C1 | enzyme activity | inhibitor |  | 1 µM | inhibition | 0% |
| CCCCC(=O)Nc1ccc(-c2ccc3ncn(CCC)c(=O)c3c2)cn1 | binding |  | competition with immobilised ligand | 0.5 µM | remaining binding | 82% |
| COc1ccc2[nH]c3c4[nH]c5ccc(OC)cc5c4c4c(c3c2c1)C(=O)NC4=O | binding |  |  | 1 µM | remaining binding | 5.6% |
| C#Cc1cc(-c2cc(Nc3nc(N[C@@H](C)c4ccc(F)cn4)ncc3Cl)n[nH]2)ccc1C=O | enzyme activity | inhibitor |  | 0.2 µM | inhibition | 72.5% |
